# According to PubChem BioAssay:
# The source made the active and inactive calls.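 The calls were made as follows, unless noted: active = fluorescence slope after compound addition differing from the mean of all screened samples at 99.7% confidence, in either direction; inactive = the rest.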
# How the values were obtained:
# [1] = inhibitors of TNFa-induced NFkB p65 translocation, primary screen, imaging, HUVEC, MLSMR starter and 10KST1 sets (AID 438;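 active = inhibition above 20% together with a positive visual image hit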;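 also: compound added about 3h40 before a 20 min TNFalpha stimulation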;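 as to inhibition: signal is the nuclear over cytoplasmic p65 intensity ratio per well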); conditions: HUVEC TNFa-induced p65 nuclear translocation; cell count: measured here: nuclei count (cytotoxicity indicator), at 2.08 µM; inhibition: at 2 µM, stronger effect = higher value, 0% TNFa-plus-vehicle, 100% no-TNFa wells
# [2] = endothelial E-selectin expression blockers – imaging, HUVEC, immunofluorescence, MLSMR starter and 10KST1 sets, primary screen (AID 487;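 active = visually confirmed hit in the image check and inhibition above 20%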;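 as to inhibition: signal is fraction of cell area covered by stained E-selectin grains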;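 as to nuclei count: 100% = median nuclei count of all wells on the same plate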); conditions: HUVEC TNFalpha-induced E-selectin immunofluorescence imaging, at 2 µM; inhibition: stronger effect = higher value; nuclei count: measured here: cell number, toxicity
# [3] = Primary imaging screen for DUSP6 inhibitors that restore phospho-Erk in transfected HeLa cells, chemical complementation (AID 609;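 active = compounds giving at least 50% inhibition in the cell-based MKP-3 phosphatase rescue imaging test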;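 as to inhibition: phospho-Erk level distribution per well compared with pooled transfected vehicle control wells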); conditions: HeLa MKP-3 transfected, phospho-Erk imaging KS statistic, at 10 µM, cells stimulated with TPA for 15 min
# [4] = biological target: Dual specificity protein phosphatase 6 (Homo sapiens) (UniProt Q16828); test: as above; conditions: HeLa MKP-3 transfected, phospho-Erk imaging KS statistic; at 10 µM; stronger effect = higher value; cells stimulated with TPA for 15 min
# Sequence of Dual specificity protein phosphatase 6 (Homo sapiens) (Q16828 whole entry, looked up): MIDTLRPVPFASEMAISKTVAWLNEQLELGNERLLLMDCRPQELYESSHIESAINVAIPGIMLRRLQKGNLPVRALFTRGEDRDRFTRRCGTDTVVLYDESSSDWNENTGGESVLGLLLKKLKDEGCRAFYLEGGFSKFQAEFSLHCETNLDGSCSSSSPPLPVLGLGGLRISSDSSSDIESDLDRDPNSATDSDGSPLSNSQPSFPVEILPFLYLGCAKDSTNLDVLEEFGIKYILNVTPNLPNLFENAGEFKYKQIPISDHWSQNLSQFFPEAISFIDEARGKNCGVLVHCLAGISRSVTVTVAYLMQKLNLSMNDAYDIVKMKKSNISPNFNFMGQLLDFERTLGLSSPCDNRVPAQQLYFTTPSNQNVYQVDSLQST
# [5] = biological target: Voltage-gated potassium channel subunit beta-2 (Rattus norvegicus) (UniProt P62483); test: inhibitors of rat Kvbeta2 reductase activity – biochemical, NADPH fluorescence, primary screen (AID 622;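 active = fluorescence slope higher than the sample average by over 3 SD, cut at about -0.22 in these data, passing the limit was not always enough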;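 also: slope of raw intensity against log time taken from 70 to 1610 s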); conditions: recombinant KvBeta, 4-cyanobenzaldehyde reduction, at 10 µM, stronger effect = higher value
# Sequence of Voltage-gated potassium channel subunit beta-2 (Rattus norvegicus) (P62483 whole entry, looked up): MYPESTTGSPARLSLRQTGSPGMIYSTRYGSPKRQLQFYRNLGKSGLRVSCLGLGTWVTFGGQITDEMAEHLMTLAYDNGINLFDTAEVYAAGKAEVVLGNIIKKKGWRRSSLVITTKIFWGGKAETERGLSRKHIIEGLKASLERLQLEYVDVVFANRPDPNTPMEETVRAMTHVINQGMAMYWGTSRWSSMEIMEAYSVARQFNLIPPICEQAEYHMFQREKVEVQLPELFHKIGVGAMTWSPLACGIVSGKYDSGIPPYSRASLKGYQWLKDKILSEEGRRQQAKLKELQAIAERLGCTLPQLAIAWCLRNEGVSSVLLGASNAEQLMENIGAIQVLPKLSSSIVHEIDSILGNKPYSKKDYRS
# [6] = biological target: Voltage-gated potassium channel subunit beta-2 (Rattus norvegicus) (UniProt P62483); test: enhancers of rat Kvbeta2 NADPH turnover – biochemical, NADPH fluorescence, primary screen (AID 623;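 active = NADPH fluorescence slope more negative than the mean of all samples by about 3 SD, 99.7% confidence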;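 also: fluorescence intensity change per second fitted from 20 to 320 s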); conditions: Recombinant KvBeta, NADPH fluorescence decrease slope, 10 min; at 10 µM; stronger effect = lower value
# [7] = biological target: Alpha-2C adrenergic receptor (Homo sapiens) (UniProt P18825); test: compounds altering alpha2C-coupled GIRK flux – cell-based, HEK293 alpha2C/GIRK1/2, thallium flux, primary screen (AID 624); conditions: thallium flux BTC fluorescence, at 10 µM, actives lie on both sides;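 also: slope of fluorescence ratio to pre-addition baseline per second over 15 to 24 s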
# Sequence of Alpha-2C adrenergic receptor (Homo sapiens) (P18825 whole entry, looked up): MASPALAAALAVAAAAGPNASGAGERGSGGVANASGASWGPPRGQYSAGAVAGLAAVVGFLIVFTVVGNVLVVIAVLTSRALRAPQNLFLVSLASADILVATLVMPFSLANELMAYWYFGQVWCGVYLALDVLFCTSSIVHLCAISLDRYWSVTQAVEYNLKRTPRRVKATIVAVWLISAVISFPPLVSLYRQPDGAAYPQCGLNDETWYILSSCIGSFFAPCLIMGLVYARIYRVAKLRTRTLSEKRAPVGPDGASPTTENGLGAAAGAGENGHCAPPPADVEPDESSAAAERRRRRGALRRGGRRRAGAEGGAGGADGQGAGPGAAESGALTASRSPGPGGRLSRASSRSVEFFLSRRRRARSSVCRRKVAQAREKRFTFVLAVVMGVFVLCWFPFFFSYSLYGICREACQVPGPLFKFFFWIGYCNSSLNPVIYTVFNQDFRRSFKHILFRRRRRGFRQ
# [8] = inhibitors of larval lipid processing in zebrafish, primary screen, whole organism, PED6 fluorescence, gall bladder and intestine (AID 686;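 active = a full or partial loss of lipid-probe fluorescence in the fish gall bladder, intestine or both, judged by eye; inactive = no fluorescence loss, or compound toxic to the fish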;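 also: larvae 5 to 7 days old with five fish per well; signal comes from phospholipase A2 cleavage of quenched PED6 carried via bile; overnight exposure to compound and PED6 before scoring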); conditions: Zebrafish larvae PED6 lipid processing, fluorescence scoring; screened at 20 µM (by protocol)
# Summary of the method: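 System: live zebrafish larvae aged 5-7 days, whole organism; measure: graded gall bladder and intestinal fluorescence inhibition per well; incubation: overnight exposure; reagent: ingested quenched lipid PED6 at 100 nM; signal: By-eye fluorescence microscopy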
# [9] = loss of swimming-algae plug formation – whole organism, Chlamydomonas reinhardtii, WT vs cilia-less mutant, absorbance, 96-well, primary screen (AID 463189;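 active = inhibition at or above 50% relative to wild type and mutant plate controls; inactive = inhibition below 50%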;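 also: 0% = wild type cc124 cells in DMSO and 100% = ciliumless bld1 mutant cells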); conditions: Chlamydomonas reinhardtii gravitaxis, OD600 absorbance, 2 days; at 10 µM; stronger effect = higher value
# [10] = measured here: cell density z-score
# [11] = measured here: nuclear c-Myc green intensity z-score
# [12] = measured here: nuclear pErk red intensity z-score, stronger effect = higher value
SMILES,cell count [1],inhibition [1],inhibition [2],nuclei count [2] [%],"z-score [3, 10]","z-score [3, 11]","z-score [3, 12]",inhibition [4],fluorescence slope [5],NADPH fluorescence slope [6],slope [7],outcome [8],inhibition [9]
COc1ccccc1N1CCN(CCOc2c(OC)cccc2OC)CC1,492,-10.5% (inactive),-105% (inactive),116,-1.56,1.65,0.711,-3.98% (inactive),-0.469 (inactive),-0.000262 (inactive),0.00445 (inactive),inactive,-3.94% (inactive)
COc1cccc(-c2nc(NCC3CCCO3)c3ccccc3n2)c1O (stereo unspecified),553,-3.3% (inactive),-74.2% (inactive),131,-1.22,0.707,0.124,1.6e-07% (inactive),-0.34 (inactive),-2.8e-05 (inactive),0.00373 (inactive),inactive,55.5% (active)
CCOC(=O)CSc1nc(C)c(C(C)=O)cc1C#N,623,-18.6% (inactive),-0.7% (inactive),147,-0.31,-1.06,-1.5,-0.624% (inactive),-0.403 (inactive),-1.7e-05 (inactive),0.00581 (inactive),inactive,43.9% (inactive)
CN1CCN(CC(=O)Nc2nc(-c3ccccc3)cs2)CC1,667,-3.3% (inactive),-41.9% (inactive),149,-1.89,1.19,0.906,0.671% (inactive),-0.462 (inactive),-0.000262 (inactive),0.0053 (inactive),inactive,8.3% (inactive)
COc1ccc(Cn2c(O)cc(=O)[nH]c2=O)cc1,518,-0.7% (inactive),-49.2% (inactive),94,-1.59,1.15,-0.805,11.9% (inactive),-0.386 (inactive),4.3e-06 (inactive),0.00581 (inactive),inactive,-11.1% (inactive)
CCN(CC)CCCn1c(C)cc2c(c1=O)C(c1cccc(Cl)c1)C(C#N)=C(N)O2 (stereo unspecified),448,13.8% (inactive),-49.3% (inactive),146,-0.339,0.269,1.37,2.46% (inactive),-0.388 (inactive),-4.3e-05 (inactive),0.00525 (inactive),inactive,-6.29% (inactive)
CCC(C)Nc1nc(-c2cccc(OC)c2O)nc2ccccc12 (stereo unspecified),570,3.5% (inactive),-68.3% (inactive),152,-0.862,-0.242,1.22,1.6e-07% (inactive),-0.394 (inactive),-5e-05 (inactive),0.00426 (inactive),inactive,65.6% (active)
CC1(C(=O)O)CCC(C(=O)NC2CCCCCC2)C1(C)C (stereo unspecified),542,-9.8% (inactive),-131% (inactive),196,1.72,-0.55,-1.37,28.6% (inactive),-0.513 (inactive),-0.000107 (inactive),0.00621 (inactive),inactive,28.8% (inactive)
Cc1nc(-c2c(-c3ccc(O)cc3O)noc2C(F)(F)F)cs1,518,-18.3% (inactive),-135% (inactive),163,0.818,-0.387,0.0899,20.2% (inactive),-0.468 (inactive),-0.000226 (inactive),0.00467 (inactive),inactive,20.1% (inactive)
O=S(=O)(O)c1nc2ccccc2n1Cc1ccc(Cl)cc1Cl,405,-4.7% (inactive),-102% (inactive),149,-0.945,0.195,-1.66,20.8% (inactive),-0.337 (inactive),-1.5e-05 (inactive),0.00557 (inactive),inactive,27.2% (inactive)
CCCCc1c(C)nn(-c2nnc3c4ccccc4n(C)c3n2)c1C,575,-12.6% (inactive),-37.2% (inactive),161,-0.575,2.07,-0.403,7.73% (inactive),-0.48 (inactive),-5.6e-05 (inactive),0.00441 (inactive),inactive,21.4% (inactive)
CC(C)(C)OC(=O)NCCC(=O)Oc1ccc2ccc(=O)oc2c1,499,-1.3% (inactive),-209% (inactive),185,0.0263,0.375,0.541,-11% (inactive),-0.362 (inactive),-2.1e-05 (inactive),0.00495 (inactive),inactive,16.5% (inactive)
